Activity calls are given as the source filed them. Cut-off read from the data, not from the text of the source, unless noted: active = inhibition above about 30%; inactive = the rest.

The record followed here is PubChem BioAssay.

The nature of assay [1]: reduced viability of SK-BR-3 breast cancer cells – cell-based, 24 h, human, pilot screen (AID 572;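 active = viability at or below 10% of carrier control in both of two separate runs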;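 note: compound exposure lasted between 18 and 24 h rather than exactly 24 h; 100% = carrier-treated control wells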). The note with it: SK-BR-3 viability, CellTiter-Glo luminescence, at 10 µM, stronger effect = lower value. (In general: ATP-based viability assays read luminescence as a measure of living cells.)
A short description of assay [2]: HUVEC growth inhibition – cell-based, human, primary screen (AID 575;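 active = viability at or below 30% in both replicate assays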;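 note: 100% = median of untreated cell wells with 0.1% DMSO on each plate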). The note with it: HUVEC proliferation, CellTiter-Glo luminescence, 72 h; at 10 µM; stronger effect = lower value. The method, boiled down: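 Assay system: primary human umbilical vein endothelial cells / Buffer or medium: endothelial basal medium with 2% FBS plus growth supplements / Compound dosing: one dose, 10 µM final, 0.1% DMSO / Timing: 72 h treatment at 37 °C / Signal: CTG luminescence / Benchmarks: 32 DMSO-only cell-control wells (high), 32 MePR drug-control wells (low) per plate / Plate: collagen-coated 384-well format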

Assay [3] can be described thus: H69AR cell proliferation blockers – human, duplicate replicates, primary screen (AID 580;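 active = viability at or under a set limit in both replicates, limit being median viability minus 3 SD, cut at about 48% in these data, passing the limit was not always enough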;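 note: 100% = mean luminescence of untreated wells and 0% = no signal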). Particulars: H69AR lung tumor cells viability, ATP luminescence, 72 h; at 10 µM; stronger effect = lower value.
Assay [4] in a line: MRP1 drug-resistance reversers in H69AR cells – cell-based, doxorubicin co-treatment, pilot screen (AID 601;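 active = viability loss from added drug above about 55%, and viability with drug at most 40%, in both replicates, limit read from the data, passing the limit was not always enough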). The note with it: CellTiter-Glo, 72 h, at 10 µM; for differential viability (reversal): stronger effect = higher value.
Assay [5] in a line: yeast transport mutant growth inhibition pilot in 384-well plates, post-Golgi transport modulator project (AID 636; in the data active = inhibition above about 31%). Particulars: absorbance 615 nm, about 18 h, stronger effect = higher value.
The nature of assay [6]: growth suppression of yeast trafficking mutant, preliminary HTS, modulators of trafficking downstream of Golgi apparatus project, 1536-format plate, OD 615 nm (AID 637). The note with it: yeast transport mutant growth, absorbance 615 nm, 18 h; stronger effect = higher value.
The mark [7] stands for this setting: H69AR cells + 2 uM doxorubicin, measured here: viability with 2 uM doxorubicin, stronger effect = lower value.
The mark [8] stands for this setting: H69AR cells, compound alone cytotoxicity.

For `O=C1CCC(C(=O)N(Cc2ccco2)C2(C(=O)NC3CCCC3)CCCCC2)N1` (centres undefined), the viability (usually a read-out of living cells in per cent, often relative to untreated cells) in assay [1] was 94% (inactive); in assay [2] it was 106% (inactive); in assay [3], 87.7% (inactive); in assay [4] (setting [7]) it was 96.1%; in assay [4] (setting [8]), 87.7%. Also, the differential viability (reversal) in assay [4] (H69AR cells + 2 uM doxorubicin) was -8.42% (inactive). For the same compound, the figures for the inhibition in assay [5] and in assay [6] were -7.81% (inactive) and -1.09% (inactive), respectively.

`Cc1ccc(-c2nnc3c4ccccc4c(C)nn23)cc1NC(=O)c1ccco1`: the viability is 81.5% (inactive) in assay [1]; 98.2% (inactive) in assay [2]; 91.8% (inactive) in assay [3]; 95.7% in assay [4] (setting [7]); 91.8% in assay [4] (setting [8]). For the same compound, in assay [4] (H69AR cells + 2 uM doxorubicin), the differential viability (reversal) was -3.85% (inactive). Besides, the inhibition (in general, the relative decrease from the control value, in per cent) in assay [5] is -5.27% (inactive); in assay [6], 6.51% (inactive).

On to `Cc1cc(C)n(-c2nc3sc4c(c3c3nnc(SCC(N)=O)n23)CC(C)(C)OC4)n1`, for which the viability in assay [1] was 84% (inactive); in assay [2], 97.4% (inactive); in assay [3], 90.7% (inactive); in assay [4] (setting [7]), 86.8%; in assay [4] (setting [8]) it was 90.7%. For the same compound, the differential viability (reversal) in assay [4] (H69AR cells + 2 uM doxorubicin) was 3.85% (inactive). Further, the inhibition in assay [5] was 0.68% (inactive); in assay [6], -3.87% (inactive).

Turning to `Cc1nc(CNS(=O)(=O)c2cccc(F)c2)cs1`, the viability was 64% (inactive) in assay [1]; 93.3% (inactive) in assay [2]; 91.4% (inactive) in assay [3]; 90.1% in assay [4] (setting [7]); 91.4% in assay [4] (setting [8]). In assay [4] (H69AR cells + 2 uM doxorubicin), the differential viability (reversal) is 1.23% (inactive). For the same compound, the inhibition in assay [5] was -1.95% (inactive); in assay [6] it was 12.1% (inactive).

`CC(=O)OCC1=C(C(=O)O)N2C(=O)[C@@H](NC(=O)Cc3cccs3)[C@H]2SC1`: the viability is 141% (inactive) in assay [1]; 94.8% (inactive) in assay [2]; 94.2% (inactive) in assay [3]; 90.2% in assay [4] (setting [7]); 94.2% in assay [4] (setting [8]). Moreover, the differential viability (reversal) in assay [4] (H69AR cells + 2 uM doxorubicin) is 3.98% (inactive). In addition, the inhibition in assay [5] was -4.81% (inactive); in assay [6] it was 8.5% (inactive).

Take `NC(N)=NC(=O)c1nc(Cl)c(N)nc1N`: the viability in assay [1] was 117% (inactive); in assay [2], 86.5% (inactive); in assay [3], 91.2% (inactive); in assay [4] (setting [7]) it was 95.5%; in assay [4] (setting [8]), 91.2%. In assay [4] (H69AR cells + 2 uM doxorubicin), the differential viability (reversal) was -4.34% (inactive). The inhibition in assay [5] is -2.34% (inactive); in assay [6], 1.67% (inactive).

As for `O=C(CN1C(=O)c2cccc3cccc1c23)Nc1ccccc1C(=O)NCc1ccco1`, the viability was 89% (inactive) in assay [1]; 108% (inactive) in assay [2]; 78.9% (inactive) in assay [3]; 81.8% in assay [4] (setting [7]); 78.9% in assay [4] (setting [8]). For the same compound, in assay [4] (H69AR cells + 2 uM doxorubicin), the differential viability (reversal) is -2.93% (inactive). In addition, the inhibition in assay [5] was -1.49% (inactive); in assay [6], -8.67% (inactive).

With `CC(C)N(Cc1nc(-c2ccccc2)no1)C(=O)CCCN1C(=O)c2ccccc2C1=O`, the viability was 104% (inactive) in assay [1]; 112% (inactive) in assay [2]; 97.9% (inactive) in assay [3]; 82.2% in assay [4] (setting [7]); 97.9% in assay [4] (setting [8]). The differential viability (reversal) in assay [4] (H69AR cells + 2 uM doxorubicin) was 15.7% (inactive). The results for the inhibition in assay [5] and in assay [6] were -3.12% (inactive) and 0.98% (inactive), respectively.

Take `CS(=O)(=O)N(CC(=O)NCCSCc1cccc(Cl)c1)c1ccc2c(c1)OCO2`: the viability in assay [1] was 94% (inactive); in assay [2] it was 97.9% (inactive); in assay [3], 93.4% (inactive); in assay [4] (setting [7]) it was 97.8%; in assay [4] (setting [8]), 93.4%. Also, in assay [4] (H69AR cells + 2 uM doxorubicin), the differential viability (reversal) was -4.33% (inactive). Besides, the values for the inhibition in assay [5] and in assay [6] were -2.21% (inactive) and -2.62% (inactive), respectively.

Regarding `COC(=O)Nc1sc2c(c1C(N)=O)CCCCCC2`, the viability in assay [1] is 89% (inactive); in assay [2], 105% (inactive); in assay [3] it was 99.5% (inactive); in assay [4] (setting [7]), 80.2%; in assay [4] (setting [8]), 99.5%. The differential viability (reversal) in assay [4] (H69AR cells + 2 uM doxorubicin) was 19.3% (inactive). Besides, the results for the inhibition in assay [5] and in assay [6] were -1.82% (inactive) and 5.25% (inactive), respectively.

Take `c1ccc(Cc2nn3c(Cn4cnc5ccccc54)nnc3s2)cc1`: the viability was 128% (inactive) in assay [1]; 78.9% (inactive) in assay [2]; 85.8% (inactive) in assay [3]; 82.3% in assay [4] (setting [7]); 85.8% in assay [4] (setting [8]). Also, in assay [4] (H69AR cells + 2 uM doxorubicin), the differential viability (reversal) is 3.46% (inactive). Moreover, the values for the inhibition in assay [5] and in assay [6] were -5.34% (inactive) and -0.65% (inactive), respectively.

As to `CCOC(=O)c1sc(NC(=O)CSc2ncn(-c3ccccc3)n2)nc1C`, the viability in assay [1] is 109% (inactive); in assay [2], 97.5% (inactive); in assay [3], 82.9% (inactive); in assay [4] (setting [7]) it was 88.1%; in assay [4] (setting [8]), 82.9%. The differential viability (reversal) in assay [4] (H69AR cells + 2 uM doxorubicin) is -5.19% (inactive). Besides, the inhibition in assay [5] was -7.95% (inactive); in assay [6] it was 3.09% (inactive).

Consider `Cc1ccc(S(=O)(=O)NC(C)C(=O)Nc2ccc(C(N)=O)cc2)cc1` (centres undefined), for which the viability in assay [1] was 81% (inactive); in assay [2], 88.4% (inactive); in assay [3] it was 100% (inactive); in assay [4] (setting [7]), 96%; in assay [4] (setting [8]), 100%. Also, in assay [4] (H69AR cells + 2 uM doxorubicin), the differential viability (reversal) is 4.08% (inactive). For the same compound, the inhibition in assay [5] is -0.27% (inactive); in assay [6], -5.81% (inactive).

`Cc1ccc(S(=O)(=O)N2CCN(c3nc(C)nc4sc(C)c(C)c34)CC2)cc1`: the viability was 95% (inactive) in assay [1]; 108% (inactive) in assay [2]; 99.5% (inactive) in assay [3]; 102% in assay [4] (setting [7]); 99.5% in assay [4] (setting [8]). Further, in assay [4] (H69AR cells + 2 uM doxorubicin), the differential viability (reversal) was -2.76% (inactive). Also, the inhibition in assay [5] is -3.73% (inactive); in assay [6], -0.73% (inactive).

Take `CCOC(=O)C1=C(c2ccccc2)N2CCS(=O)(=O)N=C2S1`: the viability was 92% (inactive) in assay [1]; 96.9% (inactive) in assay [2]; 90.2% (inactive) in assay [3]; 83.7% in assay [4] (setting [7]); 90.2% in assay [4] (setting [8]). In addition, in assay [4] (H69AR cells + 2 uM doxorubicin), the differential viability (reversal) was 6.51% (inactive). The results for the inhibition in assay [5] and in assay [6] were -2.13% (inactive) and 0% (inactive), respectively.

On to `CS(=O)(=O)N(Cc1ccccc1)c1ccc(C(=O)N2CCOCC2)cc1`, for which the viability in assay [1] was 95% (inactive); in assay [2], 105% (inactive); in assay [3] it was 97.7% (inactive); in assay [4] (setting [7]), 91%; in assay [4] (setting [8]), 97.7%. In addition, the differential viability (reversal) in assay [4] (H69AR cells + 2 uM doxorubicin) was 6.74% (inactive). Further, the figures for the inhibition in assay [5] and in assay [6] were -2.86% (inactive) and -5.57% (inactive), respectively.

For the compound `CCCn1c(=O)c2[nH]c(C3CCCC3)nc2n(CCC)c1=O`, the viability was 100% (inactive) in assay [1]; 77.3% (inactive) in assay [2]; 70.7% (inactive) in assay [3]; 19.9% in assay [4] (setting [7]); 70.7% in assay [4] (setting [8]). The differential viability (reversal) in assay [4] (H69AR cells + 2 uM doxorubicin) is 50.8% (inactive). Also, the figures for the inhibition in assay [5] and in assay [6] were -1.3% (inactive) and -1% (inactive), respectively.

For the compound `O=C(O)c1ccccc1Nc1cccc(C(F)(F)F)c1`, the viability in assay [1] was 135% (inactive); in assay [2] it was 69.6% (inactive); in assay [3], 88.6% (inactive); in assay [4] (setting [7]) it was 77.3%; in assay [4] (setting [8]), 88.6%. In addition, the differential viability (reversal) in assay [4] (H69AR cells + 2 uM doxorubicin) was 11.3% (inactive). The inhibition in assay [5] was -1.3% (inactive); in assay [6], 2% (inactive).
